Reference: ChEMBL document CHEMBL2417469, “Synthesis of novel analogs of 2-pyrazoline obtained from [(7-chloroquinolin-4-yl)amino]chalcones and hydrazine as potential antitumor and antimalarial agents” (Eur J Med Chem, 2013)

Experiments:
Type in all cases: functional
A549 = test: Cytotoxicity against human A549/ATCC cells after 48 hrs by SRB assay; details: A549, 48 h
How it was run: (§1)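 NCI 60-cell-line screen. Cells preincubated 24 h at 37 °C, 5% CO2; time-zero plates TCA-fixed. Compounds dissolved in DMSO and tested at five concentrations (100, 10, 1.0, 0.1, 0.01 µM) for 48 h continuous exposure. Adherent cells fixed with cold TCA (10% final), then SRB stained; absorbance at 515 nm. GI50, TGI and LC50 calculated from growth relative to time-zero and untreated controls.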

UACC-257 = test: Cytotoxicity against human UACC257 cells after 48 hrs by SRB assay; details: UACC-257, 48 h
How it was run: (§2)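 NCI 60-cell screen. Cells grew 24 h (37 °C, 5% CO2) before compound was added. Compounds were in DMSO and diluted in medium with gentamicin, then tested at five levels (100, 10, 1.0, 0.1, 0.01 µM) with 48 h continuous exposure. Adherent cells were fixed with TCA (10% final) and stained with 0.4% SRB, absorbance read at 515 nm. A time-zero plate was included. LC50 is the concentration giving 50% loss of protein relative to time zero.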

OVCAR-3 = test: Cytotoxicity against human OVCAR3 cells after 48 hrs by SRB assay; details: OVCAR-3, 48 h; how it was run: as §1
MCF7 = test: Cytotoxicity against human MCF7 cells after 48 hrs by SRB assay; details: MCF7, 48 h; how it was run: as §1
[1] = Cytotoxicity against human EKVX cells after 48 hrs by SRB assay; how it was run: as §1
Hs-578T = test: Cytotoxicity against human Hs578T cells after 48 hrs by SRB assay; how it was run: as §1
HCC 2998 = test: Cytotoxicity against human HCC2998 cells after 48 hrs by SRB assay; details: HCC 2998, 48 h; how it was run: as §1
NCI-H460 = test: Cytotoxicity against human NCI-H460 cells after 48 hrs by SRB assay; details: NCI-H460, 48 h; how it was run: as §1
SK-MEL-2 = test: Cytotoxicity against human SK-MEL-2 cells after 48 hrs by SRB assay; details: SK-MEL-2, 48 h; how it was run: as §1
HCT-15 = test: Cytotoxicity against human HCT15 cells after 48 hrs by SRB assay; details: HCT-15, 48 h; how it was run: as §1
HL-60(TB) = test: Cytotoxicity against human HL-60(TB) cells after 48 hrs by SRB assay; details: HL-60, 48 h; how it was run: as §1
NCI-H23 = test: Cytotoxicity against human NCI-H23 cells after 48 hrs by SRB assay; details: NCI-H23, 48 h; how it was run: as §1
LOX IMVI = test: Cytotoxicity against human LOXIMVI cells after 48 hrs by SRB assay; how it was run: as §1
SNB-19 = test: Cytotoxicity against human SNB19 cells after 48 hrs by SRB assay; details: SNB-19, 48 h; how it was run: as §2
HOP-92 = test: Cytotoxicity against human HOP92 cells after 48 hrs by SRB assay; details: HOP-92, 48 h; how it was run: as §1
SN12C = test: Cytotoxicity against human SN12C cells after 48 hrs by SRB assay; how it was run: as §1
SK-MEL-5 = test: Cytotoxicity against human SK-MEL-5 cells after 48 hrs by SRB assay; details: SK-MEL-5, 48 h; how it was run: as §1
OVCAR-4 = test: Cytotoxicity against human OVCAR4 cells after 48 hrs by SRB assay; details: OVCAR-4, 48 h; how it was run: as §1
786-0 = test: Cytotoxicity against human 786-0 cells after 48 hrs by SRB assay; details: 786-0, 48 h; how it was run: as §1
DU-145 = test: Cytotoxicity against human DU145 cells after 48 hrs by SRB assay; details: DU-145, 48 h; how it was run: as §1
BT-549 = test: Cytotoxicity against human BT549 cells after 48 hrs by SRB assay; details: BT-549, 48 h; how it was run: as §1
HOP-62 = test: Cytotoxicity against human HOP62 cells after 48 hrs by SRB assay; details: HOP-62, 48 h; how it was run: as §1
MDA-MB-435 = test: Cytotoxicity against human MDA-MB-435 cells after 48 hrs by SRB assay; details: MDA-MB-435, 48 h; how it was run: as §1
MDA-MB-231 = test: Cytotoxicity against human MDA-MB-231 cells after 48 hrs by SRB assay; details: MDA-MB-231, 48 h; how it was run: as §1
MDA-MB-468 = test: Cytotoxicity against human MDA-MB-468 cells after 48 hrs by SRB assay; details: MDA-MB-468, 48 h; how it was run: as §1
NCI-H226 = test: Cytotoxicity against human NCI-H226 cells after 48 hrs by SRB assay; details: NCI-H226, 48 h; how it was run: as §1
NCI-H522 = test: Cytotoxicity against human NCI-H522 cells after 48 hrs by SRB assay; details: NCI-H522, 48 h; how it was run: as §1
UACC-62 = test: Cytotoxicity against human UACC62 cells after 48 hrs by SRB assay; details: UACC-62, 48 h; how it was run: as §2
KM12 = test: Cytotoxicity against human KM12 cells after 48 hrs by SRB assay; details: KM12, 48 h; how it was run: as §1
M14 = test: Cytotoxicity against human M14 cells after 48 hrs by SRB assay; details: M14, 48 h; how it was run: as §1
SF-268 = test: Cytotoxicity against human SF268 cells after 48 hrs by SRB assay; details: SF-268, 48 h; how it was run: as §1
SNB-75 = test: Cytotoxicity against human SNB75 cells after 48 hrs by SRB assay; details: SNB-75, 48 h; how it was run: as §2
IGROV-1 = test: Cytotoxicity against human IGROV1 cells after 48 hrs by SRB assay; details: IGROV-1, 48 h; how it was run: as §1
PC-3 = test: Cytotoxicity against human PC3 cells after 48 hrs by SRB assay; details: PC-3, 48 h; how it was run: as §1
NCI/ADR-RES = test: Cytotoxicity against human NCI/ADR-RES cells after 48 hrs by SRB assay; how it was run: as §1
UO-31 = test: Cytotoxicity against human UO31 cells after 48 hrs by SRB assay; details: UO-31, 48 h; how it was run: as §2
[2] = read-out: LC50 (the source's name)

SMILES: COc1cc(C2CC(c3cccc(Nc4ccnc5cc(Cl)ccc45)c3)=NN2C=O)cc(OC)c1OC (configuration not stated)
- GI50 (A549): 0.66 µM
- CC50 (A549; [2]): > 100 µM
- GI50 (UACC-257): 1.4 µM
- LC50 (UACC-257): > 100 µM
- GI50 (OVCAR-3): 0.52 µM
- LC50 (OVCAR-3): 6.06 µM
- GI50 (MCF7): 0.37 µM
- CC50 (MCF7; [2]): > 100 µM
- GI50 [1]: 0.98 µM
- LC50 [1]: > 100 µM
- GI50 (Hs-578T): 0.68 µM
- LC50 (50% net cell kill) (Hs-578T): > 100 µM
- GI50 (HCC 2998): 2.16 µM
- LC50 (HCC 2998): > 100 µM
- GI50 (NCI-H460): 0.42 µM
- LC50 (NCI-H460): > 100 µM
- GI50 (SK-MEL-2): 0.73 µM
- LC50 (SK-MEL-2): 50.1 µM
- GI50 (HCT-15): 0.55 µM
- LC50 (concentration killing 50% of cells relative to time zero) (HCT-15): > 100 µM
- GI50 (HL-60(TB)): 0.26 µM
- CC50 (HL-60(TB); [2]): 3.97 µM
- GI50 (NCI-H23): 1.38 µM
- CC50 (NCI-H23; [2]): > 100 µM
- GI50 (LOX IMVI): 0.71 µM
- LC50 (LOX IMVI): > 100 µM
- GI50 (SNB-19): 3.42 µM
- LC50 (SNB-19): > 100 µM
- GI50 (HOP-92): 2.75 µM
- LC50 (concentration killing 50% of cells) (HOP-92): > 100 µM
- GI50 (SN12C): 0.78 µM
- LC50 (50% net cell kill relative to time zero) (SN12C): > 100 µM
- GI50 (SK-MEL-5): 0.42 µM
- LC50 (concentration killing 50% of cells present at time zero) (SK-MEL-5): 23.5 µM
- GI50 (OVCAR-4): 1.13 µM
- LC50 (OVCAR-4): > 100 µM
- GI50 (786-0): 0.84 µM
- LC50 (786-0): 76.3 µM
- GI50 (DU-145): 2.68 µM
- LC50 (concentration killing 50% of cells) (DU-145): > 100 µM
- GI50 (BT-549): 0.39 µM
- LC50 (50% net cell kill vs time zero) (BT-549): 4.61 µM
- GI50 (HOP-62): 1.12 µM
- LC50 (50% lethal concentration) (HOP-62): 66.5 µM
- GI50 (MDA-MB-435): 0.22 µM
- LC50 (MDA-MB-435): > 100 µM
- GI50 (MDA-MB-231): 1.6 µM
- LC50 (concentration killing 50% of cells present at time zero) (MDA-MB-231): > 100 µM
- GI50 (MDA-MB-468): 0.3 µM
- LC50 (MDA-MB-468): 23.3 µM
- GI50 (NCI-H226): 2.2 µM
- LC50 (50% lethal concentration) (NCI-H226): > 100 µM
- GI50 (NCI-H522): 0.75 µM
- CC50 (NCI-H522; [2]): > 100 µM
- GI50 (UACC-62): 0.72 µM
- CC50 (UACC-62; [2]): 84 µM
- GI50 (KM12): 0.5 µM
- LC50 (concentration killing 50% of cells) (KM12): > 100 µM
- GI50 (M14): 0.35 µM
- CC50 (M14; [2]): 57.5 µM
- GI50 (SF-268): 2.55 µM
- LC50 (SF-268): > 100 µM
- GI50 (SNB-75): 0.38 µM
- LC50 (50% net cell kill) (SNB-75): 51 µM
- GI50 (IGROV-1): 3.29 µM
- LC50 (concentration killing 50% of cells relative to time zero) (IGROV-1): > 100 µM
- GI50 (PC-3): 1.46 µM
- LC50 (PC-3): > 100 µM
- GI50 (NCI/ADR-RES): 1.36 µM
- CC50 (NCI/ADR-RES; [2]): > 100 µM
- GI50 (UO-31): 1.3 µM
- LC50 (UO-31): > 100 µM
